{
  "source": "ChEMBL document CHEMBL4118063",
  "about": "“Design, synthesis and evaluation of aromatic heterocyclic derivatives as potent antifungal agents” (Eur J Med Chem, 2017)",
  "key": {"[1]": {"target": "T1, Lanosterol 14-alpha demethylase (Candida albicans (strain SC5314 / ATCC MYA-2876) (Yeast), UniProt P10613)", "T1 sequence (P10613 whole entry)": "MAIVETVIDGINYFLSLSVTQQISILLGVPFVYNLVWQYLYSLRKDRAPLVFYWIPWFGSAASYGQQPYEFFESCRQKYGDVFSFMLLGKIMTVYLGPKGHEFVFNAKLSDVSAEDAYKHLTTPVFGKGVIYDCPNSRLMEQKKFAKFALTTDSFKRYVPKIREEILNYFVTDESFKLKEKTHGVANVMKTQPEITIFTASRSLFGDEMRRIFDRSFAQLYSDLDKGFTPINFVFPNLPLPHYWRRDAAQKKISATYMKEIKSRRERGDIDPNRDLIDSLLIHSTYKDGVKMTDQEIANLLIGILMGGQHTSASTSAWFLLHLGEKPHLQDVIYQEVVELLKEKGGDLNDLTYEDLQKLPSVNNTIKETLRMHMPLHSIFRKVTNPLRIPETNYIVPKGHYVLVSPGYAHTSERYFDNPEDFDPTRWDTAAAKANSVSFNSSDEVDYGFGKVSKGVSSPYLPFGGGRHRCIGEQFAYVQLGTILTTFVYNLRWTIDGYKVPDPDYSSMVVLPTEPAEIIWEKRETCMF", "experiment": "Inhibition of CYP51 in Candida albicans ATCC SC5314 assessed as ergosterol content at 2 ug/ml by GS-MS analysis relative to total sterols (reference value: 98.7%)", "set-up": "scale not given: the % may be the effect or the level left", "conditions": "at 2 µg/mL"}, "[2]": {"test_system": "Candida albicans", "experiment": "Antifungal activity against fluconazole-resistant Candida albicans strain 100 by broth microdilution method", "assay_type": "functional", "how_it_was_run": "(§1)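 Broth serial dilution in 96-well plates per NCCLS guidelines; compounds dissolved in DMSO and serially diluted into growth medium; MIC taken as lowest concentration inhibiting visible fungal growth. Fluconazole-resistant clinical C. albicans isolates 100 and 103; fluconazole and itraconazole as positive controls.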"}, "[3]": {"target": "T1, Lanosterol 14-alpha demethylase", "experiment": "Inhibition of CYP51 in Candida albicans ATCC SC5314 assessed as eburicol content at 8 ug/ml by GS-MS analysis relative to total sterols (reference value: 0.4%)", "set-up": "scale not given: the % may be the effect or the level left", "conditions": "at 8 µg/mL"}, "[4]": {"test_system": "Aspergillus fumigatus", "experiment": "Antifungal activity against Aspergillus fumigatus GIM 3.524 by broth microdilution method", "assay_type": "functional", "how_it_was_run": "(§2)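 Serial twofold-style dilution in growth medium per NCCLS broth microdilution guidelines. Compounds dissolved in DMSO before dilution. Fluconazole and itraconazole served as positive controls. MIC was read as the lowest concentration that prevents visible fungal growth.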"}, "[5]": {"target": "T1, Lanosterol 14-alpha demethylase", "experiment": "Inhibition of CYP51 in Candida albicans ATCC SC5314 assessed as 4,4-dimethyl zymosterol content at 8 ug/ml by GS-MS analysis relative to total sterols", "set-up": "scale not given: the % may be the effect or the level left", "how_it_was_run": "(§3)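 C. albicans SC5314 cells exposed to drug at 0.03125–8 µg/mL alongside untreated and fluconazole-treated cells; sterols extracted and analysed by GC-MS with cholesterol as internal standard; each sterol expressed as percent of total sterols.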"}, "[6]": {"target": "T1, Lanosterol 14-alpha demethylase", "experiment": "Inhibition of CYP51 in Candida albicans ATCC SC5314 assessed as obtusifoliol content at 0.03125 ug/ml by GS-MS analysis relative to total sterols (reference value: 0.6%)", "set-up": "scale not given: the % may be the effect or the level left"}, "[7]": {"test_system": "Candida albicans", "experiment": "Antifungal activity against Candida albicans ATCC SC5314 by broth microdilution method", "assay_type": "functional", "how_it_was_run": "as §2"}, "[8]": {"target": "T1, Lanosterol 14-alpha demethylase", "experiment": "Inhibition of CYP51 in Candida albicans ATCC SC5314 assessed as eburicol content at 0.03125 ug/ml by GS-MS analysis relative to total sterols (reference value: 0.4%)", "set-up": "scale not given: the % may be the effect or the level left"}, "[9]": {"test_system": "Candida albicans", "experiment": "Antifungal activity against fluconazole-resistant Candida albicans strain 103 by broth microdilution method", "assay_type": "functional", "how_it_was_run": "as §1"}, "[10]": {"target": "T1, Lanosterol 14-alpha demethylase", "experiment": "Inhibition of CYP51 in Candida albicans ATCC SC5314 assessed as obtusifoliol content at 8 ug/ml by GS-MS analysis relative to total sterols (reference value: 0.6%)", "set-up": "scale not given: the % may be the effect or the level left", "conditions": "at 8 µg/mL"}, "[11]": {"test_system": "Candida albicans", "experiment": "Antifungal activity against Candida albicans CPCC 400523 by broth microdilution method", "assay_type": "functional", "how_it_was_run": "as §2"}, "[12]": {"target": "T1, Lanosterol 14-alpha demethylase", "experiment": "Inhibition of CYP51 in Candida albicans ATCC SC5314 assessed as ergosterol content at 0.125 ug/ml by GS-MS analysis relative to total sterols (reference value: 98.7%)", "set-up": "scale not given: the % may be the effect or the level left"}, "[13]": {"target": "T1, Lanosterol 14-alpha demethylase", "experiment": "Inhibition of CYP51 in Candida albicans ATCC SC5314 assessed as ergosterol content at 0.5 ug/ml by GS-MS analysis relative to total sterols (reference value: 98.7%)", "set-up": "scale not given: the % may be the effect or the level left", "conditions": "at 0.5 µg/mL"}, "[14]": {"target": "T1, Lanosterol 14-alpha demethylase", "experiment": "Inhibition of CYP51 in Candida albicans ATCC SC5314 assessed as eburicol content at 0.125 ug/ml by GS-MS analysis relative to total sterols (reference value: 0.4%)", "set-up": "scale not given: the % may be the effect or the level left"}, "[15]": {"target": "T1, Lanosterol 14-alpha demethylase", "experiment": "Inhibition of CYP51 in Candida albicans ATCC SC5314 assessed as increase in lanosterol content by GS-MS analysis"}, "[16]": {"target": "T1, Lanosterol 14-alpha demethylase", "experiment": "Inhibition of CYP51 in Candida albicans ATCC SC5314 assessed as obtusifoliol content at 0.125 ug/ml by GS-MS analysis relative to total sterols (reference value: 0.6%)", "set-up": "scale not given: the % may be the effect or the level left"}, "[17]": {"target": "T1, Lanosterol 14-alpha demethylase", "experiment": "Inhibition of CYP51 in Candida albicans ATCC SC5314 assessed as ergosterol content at 0.03125 ug/ml by GS-MS analysis relative to total sterols (reference value: 98.7%)", "set-up": "scale not given: the % may be the effect or the level left"}, "[18]": {"target": "T1, Lanosterol 14-alpha demethylase", "experiment": "Inhibition of CYP51 in Candida albicans ATCC SC5314 assessed as obtusifoliol content at 0.5 ug/ml by GS-MS analysis relative to total sterols (reference value: 0.6%)", "set-up": "scale not given: the % may be the effect or the level left", "conditions": "at 0.5 µg/mL"}, "[19]": {"target": "T1, Lanosterol 14-alpha demethylase", "experiment": "Inhibition of CYP51 in Candida albicans ATCC SC5314 assessed as lanosterol content at 8 ug/ml by GS-MS analysis relative to total sterols", "set-up": "scale not given: the % may be the effect or the level left", "conditions": "at 8 µg/mL"}, "[20]": {"test_system": "Cryptococcus neoformans", "experiment": "Antifungal activity against Cryptococcus neoformans cgmcc 2.3161 by broth microdilution method", "assay_type": "functional", "how_it_was_run": "as §2"}, "[21]": {"target": "T1, Lanosterol 14-alpha demethylase", "experiment": "Inhibition of CYP51 in Candida albicans ATCC SC5314 assessed as eburicol content at 2 ug/ml by GS-MS analysis relative to total sterols (reference value: 0.4%)", "set-up": "scale not given: the % may be the effect or the level left", "conditions": "at 2 µg/mL"}, "[22]": {"target": "T1, Lanosterol 14-alpha demethylase", "experiment": "Inhibition of CYP51 in Candida albicans ATCC SC5314 assessed as obtusifoliol content at 2 ug/ml by GS-MS analysis relative to total sterols (reference value: 0.6%)", "set-up": "scale not given: the % may be the effect or the level left", "conditions": "at 2 µg/mL"}, "[23]": {"test_system": "Candida tropicalis", "experiment": "Antifungal activity against Candida tropicalis cgmcc 2.3739 by broth microdilution method", "assay_type": "functional", "how_it_was_run": "as §2"}, "[24]": {"target": "T1, Lanosterol 14-alpha demethylase", "experiment": "Inhibition of CYP51 in Candida albicans ATCC SC5314 assessed as 4,4-dimethyl zymosterol content at 2 ug/ml by GS-MS analysis relative to total sterols", "set-up": "scale not given: the % may be the effect or the level left", "how_it_was_run": "as §3"}, "[25]": {"target": "T1, Lanosterol 14-alpha demethylase", "experiment": "Inhibition of CYP51 in Candida albicans ATCC SC5314 assessed as lanosterol content at 2 ug/ml by GS-MS analysis relative to total sterols", "set-up": "scale not given: the % may be the effect or the level left", "conditions": "at 2 µg/mL"}, "[26]": {"target": "T1, Lanosterol 14-alpha demethylase", "experiment": "Inhibition of CYP51 in Candida albicans ATCC SC5314 assessed as increase in eburicol content by GS-MS analysis"}, "[27]": {"target": "T1, Lanosterol 14-alpha demethylase", "experiment": "Inhibition of CYP51 in Candida albicans ATCC SC5314 assessed as eburicol content at 0.5 ug/ml by GS-MS analysis relative to total sterols (reference value: 0.4%)", "set-up": "scale not given: the % may be the effect or the level left", "conditions": "at 0.5 µg/mL"}, "[28]": {"target": "T1, Lanosterol 14-alpha demethylase", "experiment": "Inhibition of CYP51 in Candida albicans ATCC SC5314 assessed as lanosterol content at 0.125 ug/ml by GS-MS analysis relative to total sterols", "set-up": "scale not given: the % may be the effect or the level left"}, "[29]": {"target": "T1, Lanosterol 14-alpha demethylase", "experiment": "Inhibition of CYP51 in Candida albicans ATCC SC5314 assessed as ergosterol content at 8 ug/ml by GS-MS analysis relative to total sterols (reference value: 98.7%)", "set-up": "scale not given: the % may be the effect or the level left", "conditions": "at 8 µg/mL"}, "[30]": {"target": "T1, Lanosterol 14-alpha demethylase", "experiment": "Inhibition of CYP51 in Candida albicans ATCC SC5314 assessed as lanosterol content at 0.5 ug/ml by GS-MS analysis relative to total sterols", "set-up": "scale not given: the % may be the effect or the level left", "conditions": "at 0.5 µg/mL"}, "[31]": {"target": "T1, Lanosterol 14-alpha demethylase", "experiment": "Inhibition of CYP51 in Candida albicans ATCC SC5314 assessed as decrease in ergosterol content by GS-MS analysis"}},
  "data": [
    {"molecule": "OC(Cn1cncn1)(Cn1cncn1)c1ccc(F)cc1F", "note": "[FLUCONAZOLE]", "values": [
      {"measurement": "Activity", "setting": "[1]", "value": 18.2, "unit": "%"},
      {"measurement": "MIC", "setting": "[2]", "value": "> 64", "unit": "µg/mL"},
      {"measurement": "Activity", "setting": "[3]", "value": 37.2, "unit": "%"},
      {"measurement": "MIC", "setting": "[4]", "value": 16, "unit": "µg/mL"},
      {"measurement": "Activity", "setting": "[5]", "value": 13, "unit": "%"},
      {"measurement": "Activity", "setting": "[6]", "value": 3.6, "unit": "%"},
      {"measurement": "MIC", "setting": "[7]", "value": 1, "unit": "µg/mL"},
      {"measurement": "Activity", "setting": "[8]", "value": 0.8, "unit": "%"},
      {"measurement": "MIC", "setting": "[9]", "value": "> 64", "unit": "µg/mL"},
      {"measurement": "Activity", "setting": "[10]", "value": 13.3, "unit": "%"},
      {"measurement": "MIC", "setting": "[11]", "value": 2, "unit": "µg/mL"},
      {"measurement": "Activity", "setting": "[12]", "value": 88.7, "unit": "%"},
      {"measurement": "Activity", "setting": "[13]", "value": 81.4, "unit": "%"},
      {"measurement": "Activity", "setting": "[14]", "value": 2, "unit": "%"},
      {"measurement": "inhibition (INH)", "setting": "[15]", "value": "Dose-dependent effect"},
      {"measurement": "Activity", "setting": "[16]", "value": 8.9, "unit": "%"},
      {"measurement": "Activity", "setting": "[17]", "value": 95.6, "unit": "%"},
      {"measurement": "Activity", "setting": "[18]", "value": 6.9, "unit": "%"},
      {"measurement": "Activity", "setting": "[19]", "value": 34.8, "unit": "%"},
      {"measurement": "MIC", "setting": "[20]", "value": 4, "unit": "µg/mL"},
      {"measurement": "Activity", "setting": "[21]", "value": 27, "unit": "%"},
      {"measurement": "Activity", "setting": "[22]", "value": 16.1, "unit": "%"},
      {"measurement": "MIC", "setting": "[23]", "value": 0.25, "unit": "µg/mL"},
      {"measurement": "Activity", "setting": "[24]", "value": 15.7, "unit": "%"},
      {"measurement": "Activity", "setting": "[25]", "value": 23, "unit": "%"},
      {"measurement": "inhibition (INH)", "setting": "[26]", "value": "Dose-dependent effect"},
      {"measurement": "Activity", "setting": "[27]", "value": 7.2, "unit": "%"},
      {"measurement": "Activity", "setting": "[28]", "value": 0.4, "unit": "%"},
      {"measurement": "Activity", "setting": "[29]", "value": 1.7, "unit": "%"},
      {"measurement": "Activity", "setting": "[30]", "value": 4.5, "unit": "%"},
      {"measurement": "inhibition (INH)", "setting": "[31]", "value": "Dose-dependent effect"}
    ]}
  ]
}
